Experimental data: ChEMBL document CHEMBL1145449, “Isolation, structures, and structure - cytotoxic activity relationships of withanolides and physalins from Physalis angulata” (J Nat Prod, 2007)
Values after ≈ are worked out from the molar mass of the structure shown.

Experiments:
Type in all cases: functional, cell-based
LNCaP = test: Antitumor activity against human LNCAP cells
Procedure, shortened: (§1)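 SRB growth assay. Stock cultures grown in T-25 flasks in RPMI-1640 with […], 0.25% sodium bicarbonate, 10% FBS and 100 µg/mL kanamycin. Freshly trypsinized cells seeded at 1500-7500 per well, compounds added from DMSO-diluted stock, 3 days culture. Attached cells fixed with cold 50% TCA, stained with 0.4% SRB, bound dye solubilized, absorbance read at 562 nm. EC50 = concentration reducing growth 50%, mean of at least three independent determinations.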

A-431 = test: Antitumor activity against human A431 cells; procedure, shortened: as §1
[1] = Antitumor activity against human KB-VIN cells; details: KBVIN; procedure, shortened: as §1
HCT-8 = test: Antitumor activity against human HCT8 cells; procedure, shortened: as §1
KB = test: Antitumor activity against human KB cells; procedure, shortened: as §1
PC-3 = test: Antitumor activity against human PC3 cells; procedure, shortened: as §1
ZR-75-1 = test: Antitumor activity against human ZR751 cells; procedure, shortened: as §1
A549 = test: Antitumor activity against human A549 cells; procedure, shortened: as §1
1A9 = test: Antitumor activity against human 1A9 cells; procedure, shortened: as §1
HCT-116 = test: Antitumor activity against human HCT116 cells; procedure, shortened: as §1
DU-145 = test: Antitumor activity against human DU145 cells; procedure, shortened: as §1

In the case of C[C@]12C(=O)C=CCC1=CC[C@@H]1[C@@H]2CC[C@]2(O)C(=O)O[C@@]3(C)[C@H]4C[C@]5(C)[C@@H](CO[C@@]16O[C@@]32[C@H]5C6=O)C(=O)O4 [PHYSALIN B], the EC50 (LNCaP) is reported as 5.3 µg/mL (≈ 10.4 µM), the EC50 (A-431) is reported as 1.8 µg/mL (≈ 3.53 µM) and the EC50 [1] is reported as 1.3 µg/mL (≈ 2.55 µM). For the same molecule, the EC50 (HCT-8) was 1.5 µg/mL (≈ 2.94 µM), the EC50 (KB) was 3 µg/mL (≈ 5.88 µM) and the EC50 (PC-3) was 0.9 µg/mL (≈ 1.76 µM). The EC50 (ZR-75-1) was 2.6 µg/mL (≈ 5.09 µM) and the EC50 (A549) was 5.9 µg/mL (≈ 11.6 µM).
In the case of C[C@@]12C[C@H]3OC(=O)[C@@H]1CO[C@@]14O[C@]5([C@H]2C1=O)[C@@](O)(CC[C@H]1[C@H]4C[C@@H](O)[C@@]2(O)CC=CC(=O)[C@]12C)C(=O)O[C@@]35C [PHYSALIN D], the EC50 (LNCaP) is reported as 1.3 µg/mL (≈ 2.39 µM), the EC50 (A-431) is reported as 1.4 µg/mL (≈ 2.57 µM) and the EC50 [1] is reported as 7 µg/mL (≈ 12.9 µM). It also gave an EC50 (HCT-8) of 1.2 µg/mL (≈ 2.2 µM), an EC50 (KB) of 1.2 µg/mL (≈ 2.2 µM) and an EC50 (PC-3) of 1.6 µg/mL (≈ 2.94 µM). It also gave an EC50 (ZR-75-1) of 0.4 µg/mL (≈ 0.735 µM) and an EC50 (A549) of 1.6 µg/mL (≈ 2.94 µM).
With C[C@@]12C[C@H]3OC(=O)[C@@H]1CO[C@]14O[C@]5([C@H]2C1=O)[C@@](O)(CC[C@H]1[C@H]4C[C@H]2O[C@]24CC=CC(=O)[C@]14C)C(=O)O[C@@]35C [PHYSALIN F] the EC50 (LNCaP) was 1 µg/mL (≈ 1.9 µM), the EC50 (A-431) was 1.1 µg/mL (≈ 2.09 µM) and the EC50 [1] was 1.9 µg/mL (≈ 3.61 µM). The EC50 (HCT-8) was 1 µg/mL (≈ 1.9 µM), the EC50 (KB) was 0.9 µg/mL (≈ 1.71 µM) and the EC50 (PC-3) was 1.1 µg/mL (≈ 2.09 µM). For the same molecule, the EC50 (ZR-75-1) was 0.3 µg/mL (≈ 0.57 µM) and the EC50 (A549) was 1.3 µg/mL (≈ 2.47 µM).
C[C@@]12C[C@H]3OC(=O)[C@@H]1CO[C@@]14O[C@]5(C2C1=O)[C@@](O)(CC[C@H]1[C@H]4C[C@@H]2O[C@@]24CC=CC(=O)[C@]14C)C(=O)O[C@@]35C [PHYSALIN J] showed an EC50 (A-431) of 17 µg/mL (≈ 32.3 µM).
With CO[C@@H]1CC(=O)[C@]2(C)[C@H]3CC[C@@]4(O)C(=O)O[C@@]5(C)[C@H]6C[C@@]7(C)C8C(=O)[C@@](OC[C@H]7C(=O)O6)(O[C@]845)[C@@H]3C[C@H]3O[C@]32C1 [PHYSALIN U] the EC50 (LNCaP) was 15.9 µg/mL (≈ 28.5 µM), the EC50 (A-431) was 13.4 µg/mL (≈ 24 µM) and the EC50 [1] was 20 µg/mL (≈ 35.8 µM). The EC50 (HCT-8) was 11.1 µg/mL (≈ 19.9 µM), the EC50 (KB) was 11.9 µg/mL (≈ 21.3 µM) and the EC50 (PC-3) was 18.1 µg/mL (≈ 32.4 µM). It also gave an EC50 (ZR-75-1) of 8.2 µg/mL (≈ 14.7 µM) and an EC50 (A549) of 16.3 µg/mL (≈ 29.2 µM).
CO[C@@H]1CC(=O)[C@@]2(C)[C@@H](CC[C@@H]3[C@@H]2CC[C@@]2(O)C(=O)O[C@@]4(C)[C@H]5C[C@@]6(C)C7C(=O)[C@@]3(OC[C@H]6C(=O)O5)O[C@]724)C1 [PHYSALIN W] showed an EC50 (1A9) of 9.2 µg/mL (≈ 16.9 µM).
In the case of CC1=C(C)C(=O)OC([C@](C)(O)[C@]2(O)C[C@H](O)[C@@]3(O)[C@@H]4C[C@H]5O[C@]56[C@@H](O)C=CC(=O)[C@]6(C)[C@H]4CC[C@@]32C)C1 (stereo partly specified) [WITHANGULATIN B], the EC50 (HCT-116) is reported as 0.4 µg/mL (≈ 0.771 µM), the EC50 (LNCaP) is reported as 0.2 µg/mL (≈ 0.386 µM) and the EC50 (DU-145) is reported as 1.3 µg/mL (≈ 2.51 µM). For the same molecule, the EC50 (1A9) was 0.2 µg/mL (≈ 0.386 µM).
In the case of CO[C@H]1C[C@@](O)([C@@](C)(O)C2CC(C)=C(C)C(=O)O2)[C@@]2(C)CC[C@H]3[C@@H](C[C@H]4O[C@]45[C@@H](O)CCC(=O)[C@]35C)[C@]12O (stereo partly specified) [WITHANGULATIN C], the EC50 (HCT-116) is reported as 11.4 µg/mL (≈ 21.3 µM), the EC50 (LNCaP) is reported as 13.9 µg/mL (≈ 26 µM) and the EC50 (1A9) is reported as 6.5 µg/mL (≈ 12.2 µM).
In the case of CC1=C(C)C(=O)OC([C@](C)(O)[C@]2(O)[C@@H](O)C[C@@]3(O)[C@@H]4C[C@@H](O)[C@@]5(O)[C@@H](O)C=CC(=O)[C@]5(C)[C@H]4CC[C@]23C)C1 (stereo partly specified) [WITHANGULATIN G], the EC50 (LNCaP) is reported as 13.4 µg/mL (≈ 25 µM) and the EC50 (1A9) is reported as 18.8 µg/mL (≈ 35 µM).
Molecule CO[C@H]1CC(=O)[C@]2(C)[C@H]3CC[C@]4(C)[C@](O)([C@@](C)(O)C5CC(C)=C(C)C(=O)O5)[C@@H](O)C[C@@]4(O)[C@@H]3C[C@H]3O[C@]32C1 (stereo partly specified) [WITHANGULATIN H] has an EC50 (HCT-116) of 9.2 µg/mL (≈ 17.2 µM), an EC50 (LNCaP) of 9.6 µg/mL (≈ 18 µM) and an EC50 (1A9) of 3.7 µg/mL (≈ 6.92 µM).
